Hits are enriched below; roughly 4.9% of the tested compounds scored in any of these assays.
STAT3 blocker – inhibitors of IL-6 induced STAT3 signaling. 190,000 tested, 0.89% active. U3A cells, IL-6 STAT3-luciferase reporter, luminescence; host cell line lacks STAT1. inhibition, % at 5.5 µM;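 active = inhibition above the mean inhibition across all screened compounds plus 3 SD, cut at about 44% in these data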
STAT1 inh – inhibitors of IFN-gamma induced STAT1 signaling; NIH 3T3 STAT1-luciferase reporter, luminescence; inhibition, % at 5.5 µM; 200,000 tested, 0.35% active;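 active = inhibition above a set limit, the mean inhibition across all tested compounds plus 3 SD, cut at about 34% in these data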
STAT1 act – increases IFN-gamma driven STAT1 reporter signal; activation (% of control), % at 5.5 µM; NIH 3T3 STAT1-luciferase reporter, luminescence; 100% = IFN-gamma alone, no compound; AID 932; 200,000 tested, 2.6% active;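 active = activation above the screen-wide mean activation plus 3 SD, cut at about 130% in these data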
FLuc stim CS – affects firefly luciferase, flagging false hits in luciferase stimulation screens | P08659 | ATPlite luciferase biochemical, luminescence, 10 min; 0 = ATP-free wells, 1 = DMSO control | activation factor at 10 µM | 200,000 tested, under 10 active | AID 1027;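 active = luciferase activation factor, scaled between plate controls, of at least 2 with compound at 10 µM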
Target sequence (P08659 whole entry, looked up): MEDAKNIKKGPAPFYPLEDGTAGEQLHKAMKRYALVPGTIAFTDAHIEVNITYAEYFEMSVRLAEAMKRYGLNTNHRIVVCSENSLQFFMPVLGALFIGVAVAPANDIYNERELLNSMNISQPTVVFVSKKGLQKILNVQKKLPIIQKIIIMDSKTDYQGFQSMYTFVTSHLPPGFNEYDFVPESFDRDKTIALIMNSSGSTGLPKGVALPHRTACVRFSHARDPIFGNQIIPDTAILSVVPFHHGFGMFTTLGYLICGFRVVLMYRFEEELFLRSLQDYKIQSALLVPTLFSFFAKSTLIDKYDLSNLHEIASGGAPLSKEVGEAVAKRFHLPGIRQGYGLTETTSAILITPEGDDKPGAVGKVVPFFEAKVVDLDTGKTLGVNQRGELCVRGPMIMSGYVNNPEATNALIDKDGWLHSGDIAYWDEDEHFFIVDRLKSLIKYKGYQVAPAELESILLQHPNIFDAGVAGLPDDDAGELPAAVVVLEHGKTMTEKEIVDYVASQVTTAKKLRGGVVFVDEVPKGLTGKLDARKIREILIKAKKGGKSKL
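test system = cell-free luciferase reagent | medium = PBS as buffer for the ATP substrate | dosing = test compounds dosed from 2 mM stocks in 100% DMSO | incubation = 10 min at ambient temperature | detection = luminescence measurement of luciferase light output | benchmarks = low control with PBS replacing ATP, high control enzyme plus ATP without compound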
STAT3 activator – STAT3 signaling activation; activation (% of control), % at 5.6 µM; AID 871; 190,000 tested, 0.91% active; U3A cells, IL-6 STAT3-luciferase reporter, luminescence; 100% = signal with IL-6 EC80 alone;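 active = activation above the screen-wide mean of compound activation plus 3 SD, cut at about 130% in these data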
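Material: STAT1-lacking human U3A cells, STAT3 luciferase reporter | Benchmarks: IL-6-only wells as 100% reference | Probe or stimulus: IL-6 (33 ng/mL) | Timing: Compound 1 h, then IL-6 6 h at 37 °C | Detection: Luminescence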
FLuc inh counter – counter-screen for luciferase assay inhibitors: firefly luciferase inhibition; P08659; ATPLite firefly luciferase biochemical luminescence, 10 min; inhibition, % at 10 µM; 200,000 tested, 1.5% active;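 active = inhibition above about 50% when tested at 10 µM, limit read from the data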
Each line names hits and unclear results; the compound was inactive in the other large screens.

Cc1nn(C)c(C)c1/C=C/C(=O)c1cccs1	none (no result: FLuc stim CS, FLuc inh counter)
CCSc1nc2c([nH]c3ccccc32)c(=O)n1C	none
CCOc1ccc(NC(=O)c2cnccn2)cc1	FLuc inh counter 72.0
CC(=O)c1ccc(NC(=O)C2CC(=O)N(C(C)C)C2)cc1 (stereo not drawn)	none
Brc1ccc(-c2csc(-c3c[nH]c4ccccc34)n2)cc1	none
COc1ccc(C(=O)Nc2cc3c(cc2Cl)OCCCO3)cc1	STAT1 act 137.3
CCOC(=O)CSc1nc2ccsc2c(=O)[nH]1	none
O=C(Nc1nc2ccc(Cl)cc2s1)c1ccco1	FLuc inh counter 63
CC(C)Cn1c(C(C)C)nc([N+](=O)[O-])c1Sc1ccc(Cl)cn1	none
Cc1ccc(NC2Sc3ccccc3NC2=O)cc1 (stereo not drawn)	none
O=c1[nH]c(CSc2ccccn2)nc2c1cnn2-c1ccccc1	none
O=C(Nc1ccc(Br)cn1)c1cccc(-c2cc3ccccc3oc2=O)c1	STAT1 act 144
CC(=O)Oc1c(C)cc(Cl)cc1C(=O)Nc1ccc([N+](=O)[O-])cc1Cl	STAT3 blocker 45.7
Cc1cc(C)nc(/N=C2\NC(=O)CC(C(=O)O)N2c2ccc(C)c(C)c2)n1 (stereo not drawn)	none
CC(C)C(=O)Nc1ccc(-c2csc(-c3ccccc3)n2)cc1	STAT1 act 141.6
O=C(N/N=C1/CC2C=CCC12)c1ccco1 (stereo not drawn)	STAT1 act 134
N=C(N)N1CCc2ccccc2C1	none
CNc1nc(-c2ccc3c(c2)CCN3C(=O)c2ccccc2C)cs1	STAT1 act 145.4
OCCC1CN(Cc2ccc(Oc3ncccn3)cc2)CCN1C1CCCC1 (stereo not drawn)	none
Cc1cc(NC(=O)c2ccc(Cl)cc2)c(C(C)C)cc1O	none
Cc1csc(NC(=O)CSc2nnc(NC(=O)COc3ccc(Cl)cc3)s2)n1	none
C=CCn1c(C)cc(C2=NNC(=Nc3ccc(C)cc3)SC2)c1C	none
COc1ccc([N+](=O)[O-])cc1N(CC(=O)N(C)C)S(C)(=O)=O	none
Cc1ccc(C(=O)Nc2cc3c(cc2Cl)OCCCO3)cc1	STAT1 act 155.0
Clc1ccc(/C=N/c2c(-c3ccco3)nc3ccccn23)cc1	none
Cc1ccc(NC(=O)/C(C#N)=C/c2ccsc2)c(C)c1	STAT1 act 137
CCOCCCNc1ncnc2c1[nH]c1ccccc12	none
CC1(C)Cc2nc3nc(SCC(=O)Nc4ccccc4)nc(N)c3cc2CO1	none
C[C@@H](C(=O)N[C@H](C(=O)O)c1ccccc1)n1nnc2ccccc2c1=O	none
CC(C)(C)c1nnc(NC(=O)c2cccs2)s1	STAT1 act 134
COc1cc(NC(=S)N2CCCCC2C)cc(OC)c1OC (stereo not drawn)	none
O=C(Nc1ccc2oc(=O)ccc2c1)c1cc2ccccc2o1	STAT1 act 148
O=C(Nc1ccc(CN2CCOCC2)cc1)c1cc2ccccc2o1	STAT1 act 134, FLuc inh counter 60
Cc1nn(C)cc1/C=C/C(=O)c1cccs1	FLuc inh counter 62.7
Cc1ccc(OCC(=O)NCc2ccccn2)c(Br)c1	STAT1 act 141
c1ccc2c(Oc3ccc4c(c3)OCO4)nncc2c1	STAT1 act 138
Cn1c2ccccc2c(=O)c2c(=O)n(-c3ccccc3)c(C3CCCCC3)nc21	STAT3 activator 134
Nc1cc(C(=O)O)ccc1Sc1ccccc1C(=O)O	none
Cc1ccc(C(=O)Nc2ccc(C(=O)N3CCCCC3C)cc2)cc1 (stereo not drawn)	none
Cc1ccc(-c2noc(CCC(=O)NCC3CCCO3)n2)cc1 (stereo not drawn)	none
COc1ccc(-c2nc(-c3cccc(C)c3)no2)cc1OC	STAT1 act 138
O=C(Nc1cccc(-c2csc(-c3ccccc3)n2)c1)c1cccs1	none
COC(=O)c1cc(CSc2nc3ccccc3[nH]2)oc1C	FLuc inh counter 53
O=C(/C=C/c1ccccc1)OCc1cncs1	STAT1 act 129
CN(C)c1ccc(/C=N/NC(=O)c2cccc(C(=O)N/N=C/c3ccc(N(C)C)cc3)n2)cc1	none
O=C(Nc1ccccc1)c1cnc2n(c1=O)CCS2	none
CC(C)Sc1nnc(Nc2ccccc2)s1	STAT1 act 138
O=C(Oc1ccccc1)c1cc2ccccc2oc1=O	none
CCOC(=O)c1cc(NC(=O)Nc2ccc(Br)cc2)c(C)nc1C	none
N#C/C(=C(/O)CCl)c1nc2ccccc2[nH]1	STAT3 activator 134
CC(C)(C)c1ccc(C(=O)Nc2ccccc2Cl)cc1	FLuc inh counter 59
Cc1cnc(NC(=O)CCNC(=O)c2ccccc2Cl)s1	none
Cn1c2ccccc2c(=O)c2c(=O)n(C3CCCCCC3)c(C3CCCCC3)nc21	none
O=C(Nc1ccccn1)c1cc2cc([N+](=O)[O-])ccc2s1	STAT1 act 145
Cc1ccc(/C(N)=N/OC(=O)Cc2ccccc2)cc1	STAT1 act 132.9
CCCCCCOc1ccc(N2C(=O)CC(N3CCN(CCN=CC4C(=O)CC(C)(C)CC4=O)CC3)C2=O)cc1 (stereo not drawn)	none
CCn1cc(/C=C/C(=O)c2ccc(O)cc2)c(C)n1	FLuc inh counter 89.7
Fc1ccc(C2c3[nH]c4ccccc4c3CCN2Cc2cccn2-c2ncccn2)cc1 (stereo not drawn)	none
O=c1c2ccccc2nnn1CSc1ccc2c(c1)OCCO2	STAT1 act 146
CCOc1ccc(NC(=O)Nc2cccc(C(=O)O)c2)cc1	STAT3 blocker 110, STAT1 inh 96, FLuc inh counter 92
C/C(=N\NC(=O)c1ccn(C)n1)c1ccc(NC(=O)C2CCCC2)cc1	STAT1 act 135
CN(C)S(=O)(=O)Oc1cccc(C(=O)Nc2cccc(Cl)c2)c1	none
CC(C)Cc1ccc(/C=C/C(=O)NC2CC2)cc1	STAT1 act 147
Nc1nccc(-c2ccc(-n3cccc3)cc2)n1	none
NNc1nc2c(-c3ccc(F)cc3)nnn2c2ccccc12	STAT1 act 141.4
NC(=O)Nc1ccc(C(=O)OCC(=O)NC2CCCCC2)cc1	none
Nc1nc(COc2ccc(Cl)cc2)cs1	STAT1 act 137
C/C(=N/NC(=O)c1ccoc1C)c1ccc(NC(=O)C2CCCC2)cc1	STAT1 act 136
COc1cc(-c2cc(=O)c3ccccc3o2)ccc1O	STAT1 act 134
O=c1[nH]c(CSc2ccccn2)nc2ccccc12	STAT1 act 134.9

Assay outcomes from PubChem.
